Assay results from ChEMBL document CHEMBL1287688 (Bioorg Med Chem, 2010).

Assays:
[1] = target: T1, Glutamate NMDA receptor; GRIN1/GRIN2B (Homo sapiens, UniProt Q05586+Q13224); experiment: Displacement of [3H]ifenprodil from human recombinant NR1-1a/NR2B receptor expressed in mouse L(tk-) cells after 120 mins by scintillation counting; format: cell-based
[2] = Displacement of [3H]di-o-tolylguanidine from sigma2 receptor rat liver membranes after 180 mins scintillation counting; format: cell membranes, Membrane
[3] = target: Sigma non-opioid intracellular receptor 1 (Cavia porcellus, UniProt Q60492); experiment: Displacement of [3H](+)-pentazocine from sigma1 receptor guinea pig brain after 180 mins scintillation counting
[4] = target: T1, Glutamate NMDA receptor; GRIN1/GRIN2B; experiment: Antagonist activity at human recombinant NR1-1a/NR2B receptor expressed in mouse L(tk-) cells assessed as inhibition of (S)-glutamate/glycine-stimulated excitotoxicity treated 30 mins before (S)-glutamate/glycine challenge measured after 4 hrs by LDH release assay; format: functional, cell-based
Outline: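 L13-E6 mouse L(tk-) cells stably expressing NR1-1a/NR2B; compounds (1 nM-10 µM, in DMSO) preincubated 30 min, then (S)-glutamate plus glycine (10 µM each) added, 4 h further incubation. LDH in supernatant measured; 0% = no agonist with 100 µM ketamine, 100% = glutamate/glycine without ketamine. At least three experiments, six replicates per concentration; IC50 calculated from curves.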

[5] = Half life in rat liver microsomes; format: ADME, Microsome
Outline: (§1)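 Test article incubated with liver microsomes prepared from mouse, rat and human; half-life determined.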

[6] = Half life in human liver microsomes; format: ADME, Microsome; outline: as §1
[7] = Half life in mouse liver microsomes; format: ADME, Microsome; outline: as §1
[8] = Selectivity ratio of Ki for guinea pig sigma1 receptor to Ki for human recombinant NR1a/NR2B receptor
[9] = target: T2, Amine oxidase [flavin-containing] A (Homo sapiens, UniProt P21397); experiment: Displacement of radiolabeled kynuramine from MAO-A at 1 to 3 uM
T2 sequence (P21397 whole entry): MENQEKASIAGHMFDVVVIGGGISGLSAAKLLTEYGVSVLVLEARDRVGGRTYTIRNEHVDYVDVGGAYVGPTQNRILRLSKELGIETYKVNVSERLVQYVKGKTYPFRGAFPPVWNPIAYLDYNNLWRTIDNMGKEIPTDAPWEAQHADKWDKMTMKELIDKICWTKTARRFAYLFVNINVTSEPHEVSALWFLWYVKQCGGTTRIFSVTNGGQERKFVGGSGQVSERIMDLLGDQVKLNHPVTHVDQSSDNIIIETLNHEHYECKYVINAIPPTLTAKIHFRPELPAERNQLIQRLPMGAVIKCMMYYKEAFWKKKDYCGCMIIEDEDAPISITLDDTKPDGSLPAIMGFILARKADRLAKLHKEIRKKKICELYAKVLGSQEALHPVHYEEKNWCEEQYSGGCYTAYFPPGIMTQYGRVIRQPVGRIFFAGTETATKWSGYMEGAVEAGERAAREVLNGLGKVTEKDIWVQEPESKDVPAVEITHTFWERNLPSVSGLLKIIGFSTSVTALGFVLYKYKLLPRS
Outline: (§2)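 Broad radioligand competition screen against more than 100 receptors, transporters and enzymes, with test concentrations of 1-3 µM. Targets and radioligands are listed only in supplementary data. hERG IC50 was estimated.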

[10] = target: T3, UDP-glucuronosyltransferase 1A1 (Homo sapiens, UniProt P22309); experiment: Displacement of radiolabeled scopoletin from UGT1A1 at 1 to 3 uM; outline: as §2
T3 sequence (P22309 whole entry): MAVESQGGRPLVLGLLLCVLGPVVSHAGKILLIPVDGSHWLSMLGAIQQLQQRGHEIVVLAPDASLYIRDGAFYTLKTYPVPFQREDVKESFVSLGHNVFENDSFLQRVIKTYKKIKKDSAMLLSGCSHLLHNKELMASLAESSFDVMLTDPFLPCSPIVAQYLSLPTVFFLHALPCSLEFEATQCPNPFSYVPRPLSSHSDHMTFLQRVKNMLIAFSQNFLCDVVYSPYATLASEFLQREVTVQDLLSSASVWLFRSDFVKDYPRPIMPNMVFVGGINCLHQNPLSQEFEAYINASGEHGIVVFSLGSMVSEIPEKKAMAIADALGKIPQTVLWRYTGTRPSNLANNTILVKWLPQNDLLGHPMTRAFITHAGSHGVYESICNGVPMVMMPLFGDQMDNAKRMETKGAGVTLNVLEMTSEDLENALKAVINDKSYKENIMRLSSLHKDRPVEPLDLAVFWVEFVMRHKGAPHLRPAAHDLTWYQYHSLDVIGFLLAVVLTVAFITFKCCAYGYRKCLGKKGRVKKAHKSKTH

Mus musculus [11] = experiment: Toxicity in mouse assessed as diarrhea at 100 mg/kg, ip after 30 mins; format: organism-based; set-up: dose 100 mg/kg, route intraperitoneal; settings: in vivo, 0.5 h
Outline: (§3)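 Mice (Irwin test) received increasing intraperitoneal doses of 1-100 mg/kg body weight. Behaviour was then observed for 24 h.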

[12] = target: T4, Amine oxidase [flavin-containing] B (Homo sapiens, UniProt P27338); experiment: Displacement of radiolabeled kynuramine from MAO-B at 1 to 3 uM; outline: as §2
T4 sequence (P27338 whole entry): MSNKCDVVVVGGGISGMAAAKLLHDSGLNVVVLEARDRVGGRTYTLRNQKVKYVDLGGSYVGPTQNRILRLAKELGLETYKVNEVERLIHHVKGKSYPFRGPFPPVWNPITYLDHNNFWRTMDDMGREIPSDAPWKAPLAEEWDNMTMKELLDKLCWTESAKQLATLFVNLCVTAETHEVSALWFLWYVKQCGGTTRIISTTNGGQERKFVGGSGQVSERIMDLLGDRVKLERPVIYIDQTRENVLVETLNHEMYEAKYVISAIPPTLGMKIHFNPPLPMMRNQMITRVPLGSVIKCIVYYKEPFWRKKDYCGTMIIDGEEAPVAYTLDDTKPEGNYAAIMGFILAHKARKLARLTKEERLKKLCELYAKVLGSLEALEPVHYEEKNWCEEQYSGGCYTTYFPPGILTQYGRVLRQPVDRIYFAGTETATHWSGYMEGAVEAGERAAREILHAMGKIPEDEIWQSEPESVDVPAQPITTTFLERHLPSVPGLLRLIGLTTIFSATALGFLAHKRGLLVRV

Mus musculus [13] = experiment: Toxicity in mouse assessed as unusual reactions at 1 to 100 mg/kg, ip after 24 hrs; format: organism-based; set-up: dose 1-100 mg/kg, route intraperitoneal; settings: in vivo; outline: as §3

T1 sequence (Q13224 whole entry, other chains not shown): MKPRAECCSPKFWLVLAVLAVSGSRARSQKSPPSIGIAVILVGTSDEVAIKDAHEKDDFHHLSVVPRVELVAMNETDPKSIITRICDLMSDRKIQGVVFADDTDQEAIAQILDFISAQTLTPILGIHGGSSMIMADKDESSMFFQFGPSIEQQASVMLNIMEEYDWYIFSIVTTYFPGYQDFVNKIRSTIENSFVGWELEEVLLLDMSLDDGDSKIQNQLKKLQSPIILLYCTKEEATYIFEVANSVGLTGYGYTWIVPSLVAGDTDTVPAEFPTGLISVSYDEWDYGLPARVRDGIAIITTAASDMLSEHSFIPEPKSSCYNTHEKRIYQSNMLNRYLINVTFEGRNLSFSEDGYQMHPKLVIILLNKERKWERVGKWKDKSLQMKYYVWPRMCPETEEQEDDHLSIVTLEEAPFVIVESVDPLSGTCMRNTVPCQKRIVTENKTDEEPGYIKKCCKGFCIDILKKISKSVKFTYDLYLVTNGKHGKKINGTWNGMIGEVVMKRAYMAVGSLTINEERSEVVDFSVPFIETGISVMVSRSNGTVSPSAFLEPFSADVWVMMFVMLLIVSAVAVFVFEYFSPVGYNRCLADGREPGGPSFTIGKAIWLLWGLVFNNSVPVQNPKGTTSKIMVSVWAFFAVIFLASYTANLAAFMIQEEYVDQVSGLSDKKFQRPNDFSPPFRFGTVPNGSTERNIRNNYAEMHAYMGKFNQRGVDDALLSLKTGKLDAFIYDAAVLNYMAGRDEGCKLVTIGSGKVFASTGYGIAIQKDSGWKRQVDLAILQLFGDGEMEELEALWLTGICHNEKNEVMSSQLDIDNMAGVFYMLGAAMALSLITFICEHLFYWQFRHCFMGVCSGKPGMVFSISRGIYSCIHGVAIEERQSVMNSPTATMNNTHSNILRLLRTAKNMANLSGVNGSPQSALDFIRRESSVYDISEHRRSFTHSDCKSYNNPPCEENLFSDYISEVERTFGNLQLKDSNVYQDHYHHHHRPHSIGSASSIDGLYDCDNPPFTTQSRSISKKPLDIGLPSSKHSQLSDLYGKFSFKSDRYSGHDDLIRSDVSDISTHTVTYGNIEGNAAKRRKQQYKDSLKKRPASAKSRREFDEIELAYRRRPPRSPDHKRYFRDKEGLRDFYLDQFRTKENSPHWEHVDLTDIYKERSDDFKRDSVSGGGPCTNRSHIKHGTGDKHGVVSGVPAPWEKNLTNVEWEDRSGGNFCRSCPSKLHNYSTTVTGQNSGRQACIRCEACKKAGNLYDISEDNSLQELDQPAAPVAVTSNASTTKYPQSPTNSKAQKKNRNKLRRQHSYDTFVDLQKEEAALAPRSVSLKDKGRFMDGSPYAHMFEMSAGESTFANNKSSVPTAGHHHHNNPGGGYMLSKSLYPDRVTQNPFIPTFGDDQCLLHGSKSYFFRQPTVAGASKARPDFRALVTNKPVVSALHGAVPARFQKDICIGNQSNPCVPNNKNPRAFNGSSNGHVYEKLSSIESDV
Sigma non-opioid intracellular receptor 1, sequence (Q60492 whole entry): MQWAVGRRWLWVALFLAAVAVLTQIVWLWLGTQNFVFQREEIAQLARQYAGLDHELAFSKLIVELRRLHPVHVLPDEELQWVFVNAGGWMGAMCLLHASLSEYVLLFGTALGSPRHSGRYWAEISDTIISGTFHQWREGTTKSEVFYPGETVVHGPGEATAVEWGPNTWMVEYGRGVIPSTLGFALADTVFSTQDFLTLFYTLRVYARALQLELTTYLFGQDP

Row | Compound | Ki [1] [nM] | Ki [2] [nM] | Ki [3] [nM] | other results
1 | OC(CN1CCC(Cc2ccc(F)cc2)CC1)c1ccc(Cl)cc1 (configuration not stated) [ELIPRODIL] | 13 | – | – | –
2 | OC1CN(CCCSc2ccccc2)CCc2cc(OCc3ccccc3)ccc21 (racemic) | 41 | 653 | – | –
3 | O=C(CCCN1CCc2cc(OCc3ccccc3)ccc2C(O)C1)c1ccc(F)cc1 (racemic) | 151 | 1050 | 293 | –
4 | O=S(=O)(CCCN1CCc2cc(O)ccc2C(O)C1)c1ccccc1 (racemic) | > 1000 | 653 | > 1000 | –
5 | OC1CN(C2COC(c3ccccc3)OC2)CCc2cc(OCc3ccccc3)ccc21 (racemic) | 1000 | > 1000 | 186 | –
6 | COc1ccc(C2(CCCN3CCc4cc(OCc5ccccc5)ccc4C(O)C3)OCC(C)(C)CO2)cc1 (racemic) | 661 | > 1000 | > 1000 | –
7 | OC1CN([C@H]2CC[C@H](c3ccccc3)CC2)CCc2cc(OCc3ccccc3)ccc21 (some centres not stated) | 388 | > 1000 | 386 | –
8 | Oc1ccc2c(c1)CCN(CCCOc1ccccc1)CC2O (racemic) | 20 | 5.9 | 170 | –
9 | OC1CN(CCCOc2ccccc2)CCc2cc(OCc3ccccc3)ccc21 (racemic) | 93 | 945 | 193 | –
10 | OC1CN(CCCCc2ccccc2)CCc2cc(OCc3ccccc3)ccc21 (racemic) | 187 | 1050 | – | –
11 | OC1CN(Cc2ccc(N3CCCCC3)cc2)CCc2cc(OCc3ccccc3)ccc21 (racemic) | 1310 | 6430 | 604 | –
12 | COc1ccc(C(=O)CCCN2CCc3cc(OCc4ccccc4)ccc3C(O)C2)cc1 (racemic) | > 1000 | 4500 | > 1000 | –
13 | O=S(=O)(CCCN1CCc2cc(OCc3ccccc3)ccc2C(O)C1)c1ccccc1 (racemic) | 37 | 3040 | – | –
14 | O=C(c1ccccc1)N1CCC(N2CCc3cc(OCc4ccccc4)ccc3C(O)C2)CC1 (racemic) | > 1000 | > 1000 | > 1000 | –
15 | CN(Cc1ccccc1)C(=O)CN1CCc2cc(OCc3ccccc3)ccc2C(O)C1 (racemic) | 377 | 2960 | > 1000 | –
16 | COc1ccc2c(c1)CCN(CCCCc1ccccc1)CC2O (configuration not stated) | 5.4 | 554 | – | IC50 [4]: 360 nM

Row | Compound | Ki [1] [nM] | Ki [2] [nM] | Ki [3] [nM] | other results
17 | O=C(c1ccccc1)N1CCC(N2CCc3cc(O)ccc3C(O)C2)CC1 (racemic) | 204 | 98 | > 1000 | –
18 | Oc1ccc2c(c1)CCN([C@H]1CO[C@H](c3ccccc3)OC1)CC2O (mixture of isomers) | > 1000 | > 1000 | > 1000 | –
19 | CC(C(O)c1ccc(O)cc1)N1CCC(Cc2ccccc2)CC1 (configuration not stated) [IFENPRODIL] | – | – | – | half-life [5]: < 1 min; half-life [6]: 5 min; half-life [7]: < 5 min
20 | OC1CN([C@H]2CC[C@@H](c3ccccc3)CC2)CCc2cc(OCc3ccccc3)ccc21 (some centres not stated) | 139 | 311 | 10 | Ratio Ki [8]: 14
21 | CC(C)(C)c1ccc(C(=O)CCCN2CCc3cc(OCc4ccccc4)ccc3C(O)C2)cc1 (racemic) | 644 | > 1000 | > 1000 | –
22 | Oc1ccc2c(c1)CCN([C@H]1CC[C@H](c3ccccc3)CC1)CC2O (mixture of isomers) | 9 | 8.9 | 200 | –
23 | OC1CN(C2CCC3(CC2)OCCO3)CCc2cc(OCc3ccccc3)ccc21 (racemic) | 1120 | 753 | – | –
24 | CC1(C)COC(CCCN2CCc3cc(OCc4ccccc4)ccc3C(O)C2)(c2ccc(C(C)(C)C)cc2)OC1 (racemic) | > 1000 | 900 | > 1000 | –
25 | OC1CN(Cc2cccc(-c3ccccc3)c2)CCc2cc(OCc3ccccc3)ccc21 (racemic) | 1210 | > 1000 | > 1000 | –
26 | Oc1ccc2c(c1)CCN(CCCCc1ccccc1)CC2O (racemic) | 14 | 18000 | – | Activity [9]: Not Active; IC50 [4]: 18.4 nM; half-life [5]: < 3 min; Activity [10]: Not Active; Activity (Mus musculus [11]): Toxic; Activity [12]: Not Active; Activity (Mus musculus [13]): Non-toxic; half-life [6]: 21 min; half-life [7]: 28 min
27 | CC1(C)COC(CCCN2CCc3cc(OCc4ccccc4)ccc3C(O)C2)(c2ccc(F)cc2)OC1 (racemic) | 1420 | > 1000 | > 1000 | –
28 | Oc1ccc2c(c1)CCN([C@H]1CC[C@@H](c3ccccc3)CC1)CC2O (mixture of isomers) | 3.3 | 8.6 | 123 | IC50 [4]: 12100 nM
29 | Oc1ccc2c(c1)CCN(C1CCC3(CC1)OCCO3)CC2O (racemic) | > 1000 | 658 | > 1000 | –
30 | CN(Cc1ccccc1)C(=O)CN1CCc2cc(O)ccc2C(O)C1 (racemic) | > 1000 | 1580 | – | –
31 | O=C(CCCN1CCc2cc(O)ccc2C(O)C1)c1ccc(F)cc1 (racemic) | 36 | 33 | 1050 | –
